Screens from PubChem BioAssay.
The list is not random: actives were taken first. Their share in the collection is about 2.3%.
ABCG2 block – human ABCG2 inhibition, ABCB1 as counter-screen; Q9UNQ0; IgMXP3 cells, JC-1 efflux, flow cytometry; AID 1325; inhibition, % at 6.6 µM; 190,000 compounds, 0.1% hits;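 active means inhibition above 80%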
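Assay system – ABCG2 IgMXP3 and barcoded ABCB1 CCRF-Adr cell mix · Input – 3 million cells/mL in well · Reagent – JC-1 fluorescent substrate · Compound – single test compound dose, 6.6 µM final · Timing – 10 min exposure at 25 °C with rotation, no wash · Detection – flow cytometry of retained JC-1 fluorescence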
ABCB1 block – inhibitors of human ABCB1 transporter, ABCG2 counter-screen; P08183; CCRF-Adr cells, JC-1 efflux, flow cytometry; inhibition, % at 6.6 µM; 190,000 compounds, 0.067% hits; AID 1326; in the data active means inhibition above about 40%;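 further: higher value means more JC-1 retained so stronger ABCB1 efflux block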
Target sequence (P08183 whole entry, looked up): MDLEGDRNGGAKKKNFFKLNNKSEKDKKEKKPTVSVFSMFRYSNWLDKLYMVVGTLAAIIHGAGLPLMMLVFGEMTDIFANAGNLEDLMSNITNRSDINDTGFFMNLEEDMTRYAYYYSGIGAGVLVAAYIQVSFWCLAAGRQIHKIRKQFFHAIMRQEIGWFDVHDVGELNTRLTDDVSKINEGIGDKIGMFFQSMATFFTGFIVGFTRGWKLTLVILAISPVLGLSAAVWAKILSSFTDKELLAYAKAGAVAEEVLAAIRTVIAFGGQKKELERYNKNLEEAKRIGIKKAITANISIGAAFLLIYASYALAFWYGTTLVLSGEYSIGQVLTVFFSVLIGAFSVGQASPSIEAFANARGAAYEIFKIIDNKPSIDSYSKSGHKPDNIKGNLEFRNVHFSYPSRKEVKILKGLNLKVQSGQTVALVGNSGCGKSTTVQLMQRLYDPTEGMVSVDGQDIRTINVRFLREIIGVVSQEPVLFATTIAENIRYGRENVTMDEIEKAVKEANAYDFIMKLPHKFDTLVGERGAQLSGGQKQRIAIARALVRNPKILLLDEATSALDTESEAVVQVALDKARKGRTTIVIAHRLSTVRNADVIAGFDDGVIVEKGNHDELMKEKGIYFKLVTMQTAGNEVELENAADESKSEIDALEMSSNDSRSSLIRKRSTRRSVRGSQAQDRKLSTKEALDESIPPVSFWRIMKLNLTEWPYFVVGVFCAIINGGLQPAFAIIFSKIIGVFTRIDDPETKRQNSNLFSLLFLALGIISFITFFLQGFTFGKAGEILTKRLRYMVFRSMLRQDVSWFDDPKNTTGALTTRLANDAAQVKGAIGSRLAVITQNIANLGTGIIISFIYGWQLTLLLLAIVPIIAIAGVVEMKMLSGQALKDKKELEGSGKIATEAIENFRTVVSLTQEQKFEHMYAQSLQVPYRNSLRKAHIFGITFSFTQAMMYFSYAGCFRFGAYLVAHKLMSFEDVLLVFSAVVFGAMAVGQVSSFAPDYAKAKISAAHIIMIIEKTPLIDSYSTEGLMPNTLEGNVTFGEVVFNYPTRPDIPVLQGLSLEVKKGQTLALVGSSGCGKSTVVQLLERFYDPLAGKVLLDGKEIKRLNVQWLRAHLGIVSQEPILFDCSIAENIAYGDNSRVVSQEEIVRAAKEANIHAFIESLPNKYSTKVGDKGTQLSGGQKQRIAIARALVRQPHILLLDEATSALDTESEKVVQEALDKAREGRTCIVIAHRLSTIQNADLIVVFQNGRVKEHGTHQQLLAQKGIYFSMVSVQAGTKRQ
Arbovirus inh – blocks arbovirus infection. arbovirus infection cell-based antiviral screen. inhibition, % at 10 µM. 200,000 compounds, 0.37% hits. AID 1251; in the data active means inhibition above about 30%
RAM network inh – blocks the yeast RAM network. 190,000 compounds, 1.8% hits. S. cerevisiae dse1pr::URA3 reporter, 5-FOA growth OD615, 2 d; analog-sensitive cbk1-as2 kinase mutant strain. inhibition, % at 50 µM;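 active means inhibition above a set limit, 3 SD over mean compound inhibition, cut at about 8.4% in these data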;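 further: inhibition rescues growth on 5-FOA so higher OD means more RAM inhibition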
Large screens that a line does not name were inactive.

CCOC(=O)c1ccccc1NC(=O)c1cc(S(=O)(=O)N2CCOCC2)ccc1F	none
CCN1CCN(S(=O)(=O)c2cccc(S(=O)(=O)N3CCOCC3)c2)CC1	none
Cc1cccc(C2c3[nH]c4ccccc4c3CCN2C(=O)c2cn(C)c3ccccc3c2=O)n1 (stereo not drawn)	none
O=C(NNC(=S)NC1CCCCC1)c1ccc(Cl)s1	Arbovirus inh 38.3
COc1cccc(COC(=O)c2nn(-c3ccccc3)nc2N)c1	RAM network inh 9.7
COc1ccc(S(=O)(=O)N[C@H](C(=O)N2CC[C@@]3(O)CCCC[C@H]3C2)c2ccccc2)cc1	none
CC(C)=C1SC(N2CCN(c3ccc(Cl)cc3)CC2)=NC1=O	none
O=C1c2ccccc2-c2onc3ccc(NCCCn4ccnc4)c1c23	RAM network inh 37.9
COc1ccc2oc3cc(C)[n+]([O-])c(-c4ccc(C)cc4)c3c2c1	Arbovirus inh 45.5
Cc1cccc(NC(=O)CSc2nc3[nH]ncc3c(=O)[nH]2)c1C	RAM network inh 11.0
CC(C)C(=O)Nc1ccc(NC(=O)c2cccs2)cn1	none
O=C(COC(=O)c1ccccc1Br)NCc1ccccc1	none
O=C(O)c1ccccc1C(=O)OCCCCOC(=O)c1ccccc1C(=O)O	none
O=C1CCCN1CC(O)CS(=O)(=O)c1ccccc1 (stereo not drawn)	none
COC(=O)c1sccc1NC(=O)CSc1ccccc1NS(=O)(=O)c1ccc(Cl)cc1	none
COc1ccc(OC)c(N(CC(=O)N2CCN(c3cc(Cl)ccc3C)CC2)S(C)(=O)=O)c1	Arbovirus inh 40.9
COc1ccccc1-c1cc(C(=O)NCc2ccccc2)no1	none
Cc1cc(Cl)ccc1Oc1ncc(-c2ccc(Cl)cc2)cn1	RAM network inh 10.9
CCn1c(COc2cccc(C)c2C)nnc1SCC(=O)N1CCN(c2ccc(OC)cc2)CC1	RAM network inh 8.8
COc1ccc(CNC(=O)CN(c2ccc(OC)cc2)S(=O)(=O)c2c(C)nn(C)c2C)cc1	none
O=C(N/N=C/c1c(O)n(-c2ccccc2Cl)c(=O)c2ccccc12)c1cccnc1	Arbovirus inh 36
CCC1(c2ccc(F)cc2)NC(=O)N(CC(=O)Nc2cc(S(=O)(=O)N(C)C)ccc2Cl)C1=O (stereo not drawn)	none
CCOC(=O)CNC(=O)C12CC3CC(C1)CC(c1ccc(C)cc1)(C3)C2	none
c1ccc(CSc2ccc(-c3cccnc3)nn2)nc1	Arbovirus inh 30
CC(C)Oc1ccc(-c2nn(-c3ccccc3)cc2/C=c2\sc3ncnn3c2=O)cc1	Arbovirus inh 33.8
O=C1/C(=C\c2ccc3ccccc3c2)CCCc2ccccc21	RAM network inh 11.0
O=C(O)c1cccc(N/N=C/C2=C(Cl)c3cc(Cl)ccc3SC2)c1	Arbovirus inh 45.6
COc1ccc(C=O)cc1COc1ccccc1F	none
C/C(=N\Nc1cc(C(F)(F)F)ccc1Cl)c1ccccc1O	none
N#Cc1c2n(c3c(=S)nc[nH]c13)CCCCC2	Arbovirus inh 31.5
CCc1ccc(/C=N/NC(=S)NCCc2ccccc2)cc1	RAM network inh 8.5
O=C(NNC(=S)NC1CCCCC1)c1cccs1	none
CC(C)CC(C(=O)O)N(Cc1ccccc1)Cc1ccccc1 (stereo not drawn)	none
CCc1nnc(NS(=O)(=O)c2ccc(NC(=O)/C=C/c3ccccc3Cl)cc2)s1	RAM network inh 8.8
CCSc1nnc(NC(=O)c2ccc(S(=O)(=O)N(C)C)cc2)s1	none
NS(=O)(=O)c1ccc(NS(=O)(=O)c2ccc(NC(=S)Nc3ccccc3)cc2)cc1	none
CCCCC(NC(=O)c1ccccc1)C(=O)OCC(=O)N1c2ccccc2Sc2ccccc21 (stereo not drawn)	none
O=c1[nH]c2cc(Cl)ccc2n1-c1ccccc1	none
O=C(CSc1nnc(-c2n[nH]c3ccccc23)n1-c1ccccc1)Nc1cccc(Cl)c1	RAM network inh 8.8
CCOc1ccc(NC(=O)C23CC4CC(C2)CC(c2ccccc2)(C4)C3)cc1	RAM network inh 8.6
CSc1ccc(C(=O)/C=C/c2ccc(N)cc2)cc1	none
COc1ccc(C2=CC(c3ccc(Cl)cc3)n3cnnc3N2)cc1OC (stereo not drawn)	Arbovirus inh 49.7
Cc1cc(C)n2nc(N)c(N=Nc3ccc(Cl)cc3)c2n1	RAM network inh 9.5
CC1CCN(C2CCN(S(=O)(=O)c3ccc(F)cc3)CC2)CC1	none
CC(C)NS(=O)(=O)c1ccc(CCC(=O)Nc2cc(Cl)ccc2Oc2ccccc2)cc1	RAM network inh 8.8
O=C(/C=C/c1cc([N+](=O)[O-])ccc1OC(F)F)NCc1ccc(F)cc1	RAM network inh 8.7
COc1ccc(N2C(=O)N(Cc3ccccc3F)c3ccccc3S2(=O)=O)cc1	none
Brc1cnc(N2CCOCC2)nc1N1CCCCC1	none
COc1ccc(-n2cccc2/C=C2\C(=N)N3N=C(C(C)C)SC3=NC2=O)cc1	Arbovirus inh 30, RAM network inh 11
COC(=O)c1[nH]c2ccc(F)cc2c1NS(=O)(=O)c1ccc(F)c(C)c1	RAM network inh 10.5
Cc1ccc(OCC(=O)Nc2ccc(S(=O)(=O)Nc3onc(C)c3C)cc2)cc1	RAM network inh 10.4
O=c1cc(-c2cccs2)oc2ccc(Cl)cc12	none
O=C(CCl)N=c1sccn1Cc1cccc2ccccc12	Arbovirus inh 31.2
O=c1/c(=C/c2cn(-c3ccccc3)nc2-c2ccc(F)cc2)sc2nc3ccccc3n12	none
O=C(COc1ccc(Cl)cc1)Nc1ncc([N+](=O)[O-])s1	Arbovirus inh 30.5
CCC(=O)Nc1ccc(C(=O)CSc2nnc(-c3ccccc3F)n2CCc2ccccc2)cc1	none
CC(C)CCN(C)c1ccc(/C=N/n2cnnc2)cc1	none
COc1cccc(CN(Cc2cccnc2)S(=O)(=O)c2ccc(-n3cnnn3)c(C)c2)c1	none
N#Cc1c(SCc2cccc(Cl)c2)sc(C(=O)c2ccccc2)c1N	Arbovirus inh 48
Cc1cc(C(=O)CCl)c(C)n1CCc1ccc(F)cc1	none
O=C(CCl)N=c1sccn1Cc1ccc(Cl)cc1Cl	none
COCCn1c(C)cc(C(=O)COC(=O)c2ccc(-n3nc(C)cc3C)cc2)c1C	none
CCN(c1ccccc1)S(=O)(=O)c1ccc(C(=O)OC(C)C(=O)NCCC2=CCCCC2)cc1 (stereo not drawn)	RAM network inh 9.0
CCN(CC)S(=O)(=O)c1ccc(N2CCN(S(=O)(=O)c3ccccc3C#N)CC2)nc1	none
CCOC(=O)c1c(-c2cccc([N+](=O)[O-])c2)csc1NC(=O)C1CCCCC1	RAM network inh 8.6
Cc1ccc(NC(=O)CSc2nnc(C)c(=O)n2N)c(C)c1	none
CCOC(=O)c1c(C2CC2)csc1NC(=O)COC(=O)CCS(=O)(=O)c1ccc(C)cc1	RAM network inh 9.2
